Experiment [1] can be described thus: Inhibition of recombinant full length Aedes aegypti AChE1 expressed in baculovirus-infected Sf9 insect cells using acetylthiocholine iodide as substrate measured over 60 secs by Ellman's method. A digest of the protocol:
(§1)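 Secreted, non-purified recombinant enzyme in growth medium, tested as enzyme source. Ellman assay at 30 °C in 0.1 M phosphate buffer pH 7.4 with 0.2 mM DTNB and 1 mM acetylthiocholine iodide; A412 followed over 60 s. Compound (100 mM DMSO stock) tested at eight concentrations, maximum 1 mM. Activity set relative to eight uninhibited controls per plate; IC50 from three-parameter variable-slope fit; 2-3 independent replicates.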
In general terms: Ellman's reagent forms a yellow product with free thiols.

In experiment [2] the target is Acetylcholinesterase (Homo sapiens, UniProt P22303). Description: Inhibition of recombinant human AChE expressed in HEK293F cells using acetylthiocholine iodide as substrate measured over 60 secs by Ellman's method. Set-up: species or system HEK293.
Experiment [3] deals with Acetylcholinesterase (Anopheles gambiae, UniProt Q869C3, G122S). Put plainly: Inhibition of recombinant full length Anopheles gambiae AChE1 G122S mutant expressed in baculovirus-infected Sf9 insect cells using acetylthiocholine iodide as substrate measured over 60 secs by Ellman's method.
Experiment [4] concerns the target Acetylcholinesterase (Anopheles gambiae, UniProt Q869C3). Description: Inhibition of recombinant full length Anopheles gambiae AChE1 expressed in baculovirus-infected Sf9 insect cells using acetylthiocholine iodide as substrate measured over 60 secs by Ellman's method.
A short description of experiment [5]: Selectivity ratio of IC50 for recombinant human AChE expressed in HEK293F cells to IC50 for recombinant full length Anopheles gambiae AChE1 expressed in baculovirus-infected Sf9 insect cells. The method in brief:
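Ratio of the hAChE IC50 divided by the higher of the AgAChE1 or AaAChE1 IC50. Each IC50 came from an Ellman assay (1 mM acetylthiocholine, 0.2 mM DTNB, pH 7.4, 30 °C) with eight concentrations up to 1 mM, using 2-3 replicates.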

Experiment [6] concerns Anopheles gambiae. Description: Insecticidal activity against five days old adult Anopheles gambiae Kisumu assessed as mortality at 0.2 nmol applied topically on upper part of pronotum after 24 hrs. Type of experiment: functional.
Experiment [7] relates to Anopheles gambiae. Description: Insecticidal activity against 3rd instar larvae of Anopheles gambiae Kisumu assessed as mortality at 500 uM administered via de-chlorinated tap water after 48 hrs. Type of experiment: functional.
The test system of experiment [8] is Aedes aegypti. Description: Insecticidal activity against five days old adult Aedes aegypti Mombasa assessed as mortality at 100 mM applied topically on upper part of pronotum after 48 hrs (reference value: 7 to 8%). The experiment is classed as functional. The conditions noted are these: topical.
Experiment [9] deals with Aedes aegypti. Description: Insecticidal activity against 3rd instar larvae of Aedes aegypti Mombasa assessed as mortality at 50 uM administered via de-chlorinated tap water after 48 hrs (reference value: 0 to 4%). The experiment is classed as functional.
Experiment [10] concerns Anopheles gambiae. Description: Insecticidal activity against five days old adult Anopheles gambiae Kisumu assessed as mortality at 10 mM applied topically on upper part of pronotum after 48 hrs (reference value: 14 to 22%). The experiment is classed as functional. To be noted: topical.
The test system of experiment [11] is Aedes aegypti. Put plainly: Insecticidal activity against 3rd instar larvae of Aedes aegypti Mombasa assessed as mortality at 50 uM administered via de-chlorinated tap water after 24 hrs. The experiment is classed as functional. A digest of the protocol: (§2)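 Kenyan strains were reared at 27-28 °C, about 80% humidity, 12/12 h light. Per compound and concentration, 25 third-instar larvae were placed in 100 ml de-chlorinated water containing the compound and kept under insectary conditions. The negative control was plain water; the positive control was propoxur at 25 µM. Mortality was scored at 24 h; 75 treated and 50 control larvae in total.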

In experiment [12] the test system is Anopheles gambiae. Put plainly: Insecticidal activity against five days old adult Anopheles gambiae Kisumu assessed as mortality at 100 mM applied topically on upper part of pronotum after 24 hrs (reference value: 9 to 10%). The experiment is classed as functional. The conditions noted are these: topical.
Experiment [13] has as its system Anopheles gambiae. Description: Insecticidal activity against 3rd instar larvae of Anopheles gambiae Kisumu assessed as mortality at 500 uM administered via de-chlorinated tap water after 24 hrs. Type of experiment: functional. The method in brief:
as §2

Experiment [14] concerns Anopheles gambiae. Description: Insecticidal activity against 3rd instar larvae of Anopheles gambiae Kisumu assessed as mortality at 50 uM administered via de-chlorinated tap water after 48 hrs. The experiment is classed as functional.
For experiment [15], the system named is Anopheles gambiae. Put plainly: Insecticidal activity against five days old adult Anopheles gambiae Kisumu assessed as mortality at 10 nmol applied topically on upper part of pronotum after 24 hrs. Type of experiment: functional.
The test system of experiment [16] is Anopheles gambiae. Put plainly: Insecticidal activity against five days old adult Anopheles gambiae Kisumu assessed as mortality at 2 mM applied topically on upper part of pronotum after 24 hrs (reference value: 3 to 17%). The experiment is classed as functional. The conditions noted are these: topical.
The subject of experiment [17] is Aedes aegypti. Description: Insecticidal activity against five days old adult Aedes aegypti Mombasa assessed as mortality at 10 nmol applied topically on upper part of pronotum after 24 hrs. Type of experiment: functional.
Experiment [18] relates to Aedes aegypti. Put plainly: Insecticidal activity against five days old adult Aedes aegypti Mombasa assessed as mortality at 100 mM applied topically on upper part of pronotum after 24 hrs (reference value: 3%). Type of experiment: functional. The conditions noted are these: topical.
The subject of experiment [19] is Aedes aegypti. Description: Insecticidal activity against five days old adult Aedes aegypti Mombasa assessed as mortality at 1 nmol applied topically on upper part of pronotum after 24 hrs. The experiment is classed as functional.
In experiment [20] the test system is Anopheles gambiae. Description: Insecticidal activity against five days old adult Anopheles gambiae Kisumu assessed as mortality at 10 mM applied topically on upper part of pronotum after 24 hrs (reference value: 8 to 16%). To be noted: topical. The experiment is classed as functional.
For experiment [21], the system named is Aedes aegypti. Description: Insecticidal activity against five days old adult Aedes aegypti Mombasa assessed as mortality at 2 mM applied topically on upper part of pronotum after 48 hrs (reference value: 3 to 12%). Type of experiment: functional. To be noted: topical.
The test system of experiment [22] is Aedes aegypti. Description: Insecticidal activity against five days old adult Aedes aegypti Mombasa assessed as mortality at 10 mM applied topically on upper part of pronotum after 48 hrs (reference value: 3 to 15%). Type of experiment: functional. To be noted: topical.
The subject of experiment [23] is Anopheles gambiae. Description: Insecticidal activity against five days old adult Anopheles gambiae Kisumu assessed as mortality at 100 mM applied topically on upper part of pronotum after 48 hrs (reference value: 15 to 24%). The experiment is classed as functional. The conditions noted are these: topical.
In experiment [24] the test system is Anopheles gambiae. Description: Insecticidal activity against five days old adult Anopheles gambiae Kisumu assessed as mortality at 1 nmol applied topically on upper part of pronotum after 24 hrs. The experiment is classed as functional.
For experiment [25], the system named is Anopheles gambiae. Put plainly: Insecticidal activity against 3rd instar larvae of Anopheles gambiae Kisumu assessed as mortality at 50 uM administered via de-chlorinated tap water after 24 hrs. Type of experiment: functional. The method in brief:
as §2

Experiment [26] concerns Aedes aegypti. Put plainly: Insecticidal activity against five days old adult Aedes aegypti Mombasa assessed as mortality at 10 mM applied topically on upper part of pronotum after 24 hrs (reference value: 3 to 15%). The experiment is classed as functional. The conditions noted are these: topical.
For experiment [27], the system named is Aedes aegypti. Put plainly: Insecticidal activity against five days old adult Aedes aegypti Mombasa assessed as mortality at 2 mM applied topically on upper part of pronotum after 24 hrs (reference value: 2 to 10%). Type of experiment: functional. The conditions noted are these: topical.
For experiment [28], the system named is Aedes aegypti. Put plainly: Insecticidal activity against 3rd instar larvae of Aedes aegypti Mombasa assessed as mortality at 500 uM administered via de-chlorinated tap water after 48 hrs (reference value: 0 to 2%). Type of experiment: functional.
For experiment [29], the system named is Aedes aegypti. Description: Insecticidal activity against 3rd instar larvae of Aedes aegypti Mombasa assessed as mortality at 500 uM administered via de-chlorinated tap water after 24 hrs. Type of experiment: functional. A digest of the protocol: as §2
Experiment [30] concerns Anopheles gambiae. Put plainly: Insecticidal activity against five days old adult Anopheles gambiae Kisumu assessed as mortality at 2 mM applied topically on upper part of pronotum after 48 hrs (reference value: 13 to 38%). The experiment is classed as functional. To be noted: topical.
Experiment [31] has as its system Aedes aegypti. Put plainly: Insecticidal activity against five days old adult Aedes aegypti Mombasa assessed as mortality at 0.2 nmol applied topically on upper part of pronotum after 24 hrs. Type of experiment: functional.
In experiment [32] the test system is Acetylcholinesterase (Anopheles gambiae), Q869C3 [G122S]. Put plainly: Inhibition of recombinant full length Anopheles gambiae AChE1 G122S mutant expressed in baculovirus-infected Sf9 insect cells up to 1 mM using acetylthiocholine iodide as substrate measured over 60 secs by Ellman's method. A digest of the protocol: as §1

The source made the active and inactive calls. The calls are words filed in the database; no cut-off is given here. Some results are limits rather than exact numbers.

As a reminder, the IC50 is the concentration that inhibits the measured activity by half. For `COc1cc(NC(=S)NCCN2CCOCC2)ccc1Cl`, the IC50 in experiment [1], in experiment [2], in experiment [3] and in [4] was greater than 200 µM each time.
On to `S=C(NCCN1CCCCC1)Nc1cccc(Cl)c1`, for which the IC50 was 120 µM in [1], 190 µM in experiment [2], 22 µM in experiment [3] and 140 µM in [4]. The Ratio IC50 in [5] is 1.
As for `CC1CCN(CCNC(=S)Nc2cccc(Cl)c2)CC1`, the IC50 in experiment [1], in [2], in experiment [3] and in [4] was greater than 200 µM in each case.
Broadly, the mortality is the share of the test organisms that died. With `COc1ccc(NC(=S)NCCN(C)C)cc1`, the mortality turned out to be 0% in experiment [6]; 55% in [15]; 12% in experiment [17]; 0% in experiment [19]; 32% in experiment [24]; 1% in experiment [31]. The mortality at 500 µM in experiment [7] came to 16%; in [13], 3%; in experiment [28] it was 3%; in experiment [29], 1%. Besides, the mortality at 100000 µM in experiment [8] came out at 17%; in [12], 59%; in experiment [18] it was 12%; in [23], 67%. Moreover, the mortality at 50 µM in [9] was determined as 5%; in [11], 4%; in experiment [14] it was 5%; in experiment [25], 4%. The mortality at 10000 µM came out at 50% in experiment [10], 43% in experiment [20], 21% in experiment [22] and 12% in experiment [26]. For the same compound, the mortality at 2000 µM in experiment [16] came out at 17%; in experiment [21], 11%; in [27], 11%; in experiment [30] it was 36%. In addition, the concentration for half-maximal inhibition (IC50) in experiment [1], in experiment [2], in [3] and in [4] was greater than 200 µM throughout.
`CN(C)CCN=C(S)Nc1ccccc1Cl`: the Ratio IC50 in experiment [5] was greater than 12.
Take `CN(C)CC/N=C(/S)Nc1ccc(S(N)(=O)=O)cc1`: the IC50 in experiment [1] is 56 µM; in experiment [2], greater than 200 µM; in [4] it was 74 µM. Besides, the Ratio IC50 in [5] was greater than 2.7. The inhibition result in experiment [32] is “inactive”.
Take `CN(C)CCN=C(S)Nc1cccc(Cl)c1`: the IC50 in experiment [1] is 83 µM; in experiment [2], 140 µM; in experiment [3] it was greater than 200 µM; in [4], 96 µM. Further, the Ratio IC50 in experiment [5] worked out at 1.
Take `NS(=O)(=O)c1ccc(NC(=S)NCCN2CCOCC2)cc1`: the IC50 in experiment [1], in [2] and in experiment [4] was greater than 200 µM each time. In addition, the inhibition result in experiment [32] is “inactive”.
Turning to `COc1ccc(NC(S)=NCCN2CCOCC2)cc1`, the Ratio IC50 in experiment [5] is greater than 18. Moreover, the IC50 was greater than 200 µM in experiment [2], greater than 200 µM in experiment [3] and 11 µM in [4].
